Measured values collected from several papers.
Lines come from different studies, so protocols differ.
Effect on: chemical stability

CO[C@@H](C[C@H]1C(C)=CC[C@@H]2[C@]3(C)C[C@H](O[C@@H]4O[C@@H](C)[C@H](OC(=O)c5cccc(O)c5)[C@@H](O[C@@H]5O[C@H](CO)[C@@H](O)[C@H](O)[C@H]5NC(C)=O)[C@H]4O)[C@@H](O)C(C)(C)[C@H]3CC[C@]21C)[C@H](N)C(=O)O.O=C(O)C(F)(F)F  half-life (simulated intestinal fluid; 1 µM; pH 6.8): > 8 h
CCOC(=O)c1nn(C(=O)C2CC2)c2ccccc2c1=O  half-life (aqueous buffer; pH 7.3): 1.44 h
COc1cc(/C=C/C(=O)CC(=O)/C=C/c2ccc(O)c(OC)c2)ccc1O  half-life (HPLC; culture medium; 10 µM): 0.9 h
Cc1cn([C@H]2C=C[C@@H](CO)O2)c(=O)[nH]c1=O  half-life (HPLC; aqueous buffer; 920 µM; pH 7.3): > 40 h
Cc1cccc(C(=O)n2ncc(=O)c3cc([N+](=O)[O-])ccc32)c1  half-life (aqueous buffer; pH 7.3): 0.55 h
Nc1nc2c(nc([N+](=O)[O-])n2[C@@H]2O[C@H](CO)[C@@H](O)[C@H]2O)c(=O)[nH]1  half-life (HPLC; aqueous buffer; 500 µM; pH 2): 5.35 h
COc1ccc(OC)c(/C=C2\CC/C(=C\c3ccc(O)c(OC)c3)C2=O)c1  half-life (HPLC; culture medium; 10 µM): 2.6 h
COc1ccc(S(=O)(=O)NCC2CCN(C(=O)OC(C(F)(F)F)C(F)(F)F)CC2)cc1  half-life (HPLC; aqueous buffer; 167 µM; pH 7.4): 2.58 h
Cc1cccc(C(=O)Oc2cnnc3ccc([N+](=O)[O-])cc23)c1  half-life (aqueous buffer; pH 7.3): 0.698 h
Cc1ccc(S(=O)(=O)NCC2CCN(C(=O)OC(C(F)(F)F)C(F)(F)F)CC2)cc1  half-life (HPLC; aqueous buffer; 167 µM; pH 7.4): 1.24 h
CO[C@@H]1[C@H](O)[C@@H](CO)O[C@H]1n1c([N+](=O)[O-])nc2c(=O)[nH]c(N)nc21  half-life (HPLC; aqueous buffer; 500 µM; pH 2): 11 h
Cn1nnc2c(-c3ccccc3)ncn2c1=O  half-life (HPLC; PBS; pH 7.4): > 20 h
O=C(OC(C(F)(F)F)C(F)(F)F)N1CCC(CNS(=O)(=O)c2ccc(Cl)cc2)CC1  half-life (HPLC; aqueous buffer; 167 µM; pH 7.4): 6.86 h
